Hits are enriched below; roughly 2% of the tested compounds scored in any of these assays.
Ecoli rRNA inh – selective bacterial rRNA inhibition in E. coli. 1.6% of 350,000 active. GFP signal change (wild-type ribosome), % (concentration not given with the values). AID 720706. E. coli WT GFP vs humanized-ribosome RFP mutants, fluorescence, 24 h; hits give low values; DMSO median 0, no signal -100;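 active = significant combined selectivity score with lowered wild-type GFP, culture density cut under 30%, mutant RFP and density less affected; inactive = any of these conditions unmet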
RAD54 branch – RAD54 (human) branch migration inhibition; Q92698; RAD54 Holliday junction branch migration, FAM/BHQ fluorescence; inhibition, % at 10.4 µM; 0.14% of 360,000 active; AID 602329;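 active = mean normalized replicate activity at least 40 and at least half of replicates scoring 40 or more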;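 also: inhibitors cause a drop in the FAM fluorescence signal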
RAD52 inh – RAD52 (human) annealing inhibition | P43351 | recombinant RAD52 DNA annealing, FRET fluorescence | inhibition, % at 18.7 µM | 0.46% of 360,000 active;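 active = every replicate showing at least 50% inhibition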
Xi reactivation – X-chromosome reactivation activator; XiGFP mouse fibroblasts, % GFP-positive cells imaging, 3 d; cells co-treated with 5-aza-dC sensitizer; scaled so ellipticine positive control = 100%; activation, % at 7.58 µM; 0.055% of 360,000 active; AID 743238;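 active = mean normalized replicate activation at least 10% and every replicate at or above 10%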
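assay system = SV40-immortalized XiGFP fibroblast cells, line 68-5-11 | buffer or medium = DMEM plus 5-aza-dC sensitizer | doses = single-point pinned compound dosing | times = 3-day compound exposure, then 15 min fixation at room temperature | benchmarks = positive control ellipticine, 6 µM final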
E-sel inducer – induces E-selectin expression in human endothelial cells; AID 686992; activation, % at 7.58 µM; 0.37% of 260,000 active; HUVEC E-selectin immunofluorescence imaging; normalized: neutral wells 0, TNF-alpha wells 100; P16581;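 active = mean E-selectin-positive cell signal at least 10% of the positive control, reached in at least 60% of replicates, without over 20% cell loss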
Target sequence (P16581 whole entry, looked up): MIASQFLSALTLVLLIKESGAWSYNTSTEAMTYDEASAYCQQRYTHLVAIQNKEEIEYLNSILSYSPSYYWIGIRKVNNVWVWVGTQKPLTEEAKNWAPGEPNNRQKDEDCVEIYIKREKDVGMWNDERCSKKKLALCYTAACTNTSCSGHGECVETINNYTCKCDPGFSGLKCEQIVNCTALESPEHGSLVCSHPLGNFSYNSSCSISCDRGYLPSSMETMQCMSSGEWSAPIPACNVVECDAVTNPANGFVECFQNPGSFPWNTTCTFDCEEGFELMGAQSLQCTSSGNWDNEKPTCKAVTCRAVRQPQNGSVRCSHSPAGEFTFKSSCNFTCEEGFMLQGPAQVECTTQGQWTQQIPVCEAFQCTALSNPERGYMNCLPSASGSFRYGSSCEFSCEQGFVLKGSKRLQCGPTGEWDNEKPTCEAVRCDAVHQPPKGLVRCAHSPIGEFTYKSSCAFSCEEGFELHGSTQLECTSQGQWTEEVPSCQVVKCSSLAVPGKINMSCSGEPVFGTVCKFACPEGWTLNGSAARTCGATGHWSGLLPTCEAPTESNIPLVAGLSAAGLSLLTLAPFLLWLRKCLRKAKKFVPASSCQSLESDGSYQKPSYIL
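assay system = HUVEC, human umbilical vein endothelial cells | input = 3,000 HUVEC seeded per well | medium = EGM-2 growth medium on 0.1% gelatin-coated wells | dosing = one compound dose added by pin transfer | signal = immunofluorescence imaging | read-out basis = % PE-positive cells | control set = TNF-alpha, DMSO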
PglD inh – inhibitors of Campylobacter jejuni PglD acetyltransferase | purified PglD enzyme, DTNB colorimetric CoA detection | inhibition, % at 12.5 µM | 0.098% of 360,000 active; in the data active = inhibition above about 16%, passing the limit was not always enough
PglD inh SP – blocks Campylobacter jejuni PglD acetyltransferase activity. 320 tested, under 10 active. AID 743156. inhibition, % at 20 µM. shares compounds with PglD inh. Purified C. jejuni PglD, DTNB absorbance 412 nm;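 active = mean inhibition across replicates of at least 20% with every single replicate also at 20% or more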;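 also: initial rate of CoA release by acetyl transfer from AcCoA to the UDP-4-amino sugar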
Numbers stand for hits; 0 = inactive; - = not tested or not shown.

SMILES	Ecoli rRNA inh	RAD54 branch	RAD52 inh	Xi reactivation	E-sel inducer	PglD inh	PglD inh SP
CC(=O)C1=C(O)C(=O)N(c2cccc(C(=O)O)c2)C1c1ccc(F)cc1 (stereo unspecified)	0	0	0	0	0	21	0
O=C(Nc1ccccc1C(=O)N1CCOCC1)C1CC(=O)N(c2ccc(F)cc2)C1 (stereo unspecified)	0	0	0	0	0	0	-
CCN(CC)C1CCN(C(=O)c2ccc(OC3CCN(C(=O)CCOC)CC3)cc2)C1 (stereo unspecified)	0	0	0	0	-	26	0
COc1ccc(OC)c(NC(=O)Nc2ccc(O)c3ccccc23)c1	-	0	0	0	0	0	-
CCC(/C=C1\Sc2ccc(OC)cc2N1CC)=C\c1sc2ccc(OC)cc2[n+]1CCCS(=O)(=O)[O-]	0	0	0	0	0	0	-
CCN(Cc1cccc(OC)c1)CC1CCCN(CCc2cccc(OC)c2)C1 (stereo unspecified)	0	0	0	0	-	22	0
CNS(=O)(=O)c1cc(S(=O)(=O)NC)c2cccc3c2c1NC3=O	0	0	0	0	-	77	0
Cc1cccc(-c2ccc([C@H]3[C@@H](CO)N4CCCCN(S(=O)(=O)c5cccs5)C[C@H]34)cc2)c1	0	0	0	0	0	0	-
N#C[C@@H]1[C@@H](c2ccc(C3=CCCCC3)cc2)[C@@H](CO)N1C(=O)Cc1ccncc1	0	0	0	0	0	0	-
CCC(=O)Nc1ccccc1C(=O)OCC(=O)Nc1ccc(S(N)(=O)=O)cc1	-	0	-	-	-	31	0
C[C@H]1CN([C@@H](C)CO)C(=O)c2cccc(NC(=O)Nc3ccccc3)c2O[C@@H]1CN(C)C(=O)Nc1ccc(F)cc1	0	0	0	0	0	0	-
O=[N+]([O-])c1ccc(NN=Cc2ccccc2O)nc1	0	0	0	0	-	0	-
CCOc1nc(-c2ccccc2)ccc1-c1noc(-c2cccs2)n1	-	0	-	-	-	21	0
c1ccc(CSc2ncnc3c2oc2ccccc23)cc1	-	0	-	-	-	0	-
COc1cccc(OC)c1OC(=O)C1CC(=O)N(c2ccc3c(c2)OCCO3)C1 (stereo unspecified)	0	0	0	0	-	-	-
CCCOc1ccc(C(=O)N/N=C/c2c[nH]c3ccc(Br)cc23)cc1	0	0	0	0	0	0	-
Cc1ccc(NC(=O)N2CCCC2C(=O)Nc2ccc(-n3cnnn3)c(C)c2)cc1 (stereo unspecified)	-	0	-	-	-	0	-
Cc1ccc(S(=O)(=O)N(C)C)cc1NC(=O)CSc1nnnn1-c1ccc(O)cc1	0	0	0	0	0	28	0
O=C(Nc1ccccc1C(=O)N1CCOCC1)C1CC(=O)N(C2CCCC2)C1 (stereo unspecified)	-	0	-	-	-	33	0
COc1cccc(CNCCc2c[nH]c3ccccc23)c1OCc1ccc(F)cc1	-	0	-	-	-	26	0
O=C(Nc1cc(F)ccc1F)N1CC(=O)N2[C@H](CO)[C@@H](c3ccc(C#CC4CCCCC4)cc3)[C@@H]2C1	0	-	0	0	0	-	-
COC(=O)c1sc2nc(SCc3ccccc3C)n(N)c(=O)c2c1C	0	-	0	0	0	-	-
O=C(Nc1ccccc1F)N1CC(=O)N2[C@H](C1)[C@H](c1ccc(C#CC3CCCC3)cc1)[C@@H]2CO	0	-	0	0	0	-	-
O=[N+]([O-])c1cccnc1Oc1ccc(C2SCCS2)cc1	0	-	0	0	-	-	-
CCC(OC(=O)c1ccco1)C(=O)NCc1ccc2c(c1)OCO2 (stereo unspecified)	0	0	0	0	-	22	0
SMILES	Ecoli rRNA inh	RAD54 branch	RAD52 inh	Xi reactivation	E-sel inducer	PglD inh	PglD inh SP
CC(C)c1nc2ccc(NC(=O)C3CCCCC3)cc2[nH]1	-	0	-	-	-	34	0
C[C@@H]1CCCCO[C@@H](CN(C)C(=O)Cc2ccccc2)[C@H](C)CN([C@@H](C)CO)C(=O)c2cc(NS(=O)(=O)c3cn(C)cn3)ccc2O1	0	0	0	0	0	0	-
Cc1noc(C)c1NC(=O)N(C)C[C@@H]1Oc2ccc(NC(=O)Nc3ccccc3)cc2CC(=O)N([C@@H](C)CO)C[C@@H]1C	0	0	0	0	0	0	-
COc1cccc(C2C(C(=O)c3cc4cccc(OC)c4o3)=C(O)C(=O)N2c2cc(C)on2)c1OC (stereo unspecified)	-	0	-	-	-	0	-
CCOc1ccccc1NC(=O)N1CCCC1C(=O)Nc1ccc(-n2cnnn2)c(C)c1 (stereo unspecified)	-	0	-	-	-	25	0
CCCNC(=O)N1[C@@H](CO)[C@@H]2c3ccccc3N(C)C[C@@H]21	0	0	0	0	0	0	-
O=C(NCc1cccc(Cl)c1)c1ccc(-n2cncn2)c2ccoc12	0	0	0	0	0	22	0
COc1cnc(-c2cccc(C(F)(F)F)c2)c(NC(=O)c2cc3ccccc3s2)n1	0	0	0	0	0	30	0
O=C(NCc1ccco1)Oc1ccccc1	-	0	-	-	-	21	0
O=C(C[C@H]1CC[C@@H](NC(=O)CC2CC2)[C@H](CO)O1)NCc1ccccc1	0	-	0	0	0	-	-
COc1cccc(CN2CCC3(CC2)CN(C(=O)C2CC2)[C@H](CO)c2[nH]c4cc(OC)ccc4c23)c1	0	-	0	0	0	-	-
CCS(=O)(=O)Nc1ccc2c(c1)C(=O)N(C)C[C@@H](OC)[C@H](C)CN(C(=O)C1CC1)[C@@H](C)CO2	0	0	0	0	0	0	-
COc1cccc(C(=O)NNC(=O)C(=O)Nc2cccc(Cl)c2C)c1	0	0	0	0	-	22	0
CCOc1cc(N2CCOCC2)c(OCC)cc1NC(=O)COC(=O)COc1ccc(C#N)cc1	0	0	0	0	0	33	0
COc1cccc(C2=NCCc3cc4c(cc32)OCO4)c1OC	-	0	-	0	-	0	-
C[C@@H]1CN([C@H](C)CO)C(=O)Cc2cc(NS(=O)(=O)c3ccc(Cl)cc3)ccc2O[C@H]1CN(C)C(=O)Nc1ccc2c(c1)OCO2	0	-	-	0	0	-	-
O=C(Nc1ccccc1)N1CC(=O)N2[C@H](C1)[C@@H](c1ccc(C#CC3CCCC3)cc1)[C@@H]2CO	0	-	0	0	0	-	-
CN(C)CCCNC(=O)/C(=C\c1ccc(-c2cccc([N+](=O)[O-])c2)o1)NC(=O)c1ccccc1	0	-	0	0	-	-	-
O=[N+]([O-])c1ccc(O)c(C=Nc2cccc3ncccc23)c1	0	0	0	0	-	23	0
NC(=O)N/N=C/c1cn(-c2ccccc2)nc1-c1cccs1	0	-	0	0	0	-	-
C[C@H](CO)N1C[C@H](C)[C@H](CN(C)Cc2ccc3c(c2)OCO3)Oc2c(NS(=O)(=O)c3ccc(Cl)cc3)cccc2C1=O	0	0	0	0	0	0	-
